Laboratory results: article PMC4769423 (BMJ Open Respiratory Research, 2016)

Tested on: OVA-sensitised Brown Norway rat
Assay: OVA-sensitised and challenged Brown Norway rat allergy model
Assay type: in vivo
Conditions: 1 mg/kg intratracheal, 24 h before and 24 h after OVA challenge
Procedure, shortened: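 In OVA-sensitised Brown Norway rats, the test compound was given intratracheally 24 h before and 24 h after OVA challenge (5 sensitised-only, 9 dosed per point; or groups of eight). Alternatively, from 14 days post-sensitisation, rats received 1 mg/kg weekly for eight doses (10 per point), then aerosolised OVA 26 days later. BAL eosinophils and IL-13 were measured 48 h post-challenge. Results were given as mean±SEM; Mann-Whitney U test versus vehicle-dosed OVA controls.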

In the case of `CCCC1O[C@@H]2C[C@H]3[C@@H]4CCC5=CC(=O)C=C[C@]5(C)[C@H]4[C@@H](O)C[C@]3(C)[C@]2(C(=O)CO)O1` (stereo partly shown) [budesonide], the “efficacy of acute dosing (BAL eosinophils, IL-13)” value was “demonstrated efficacy”.
